Hits are enriched below; roughly 1.2% of the tested compounds scored in any of these assays.
ARFGAP1 inhibitor – inhibitors of rat ARFGAP1; Q62848; Arfgap1-stimulated ARF1 GTP hydrolysis, GDP FP detection; inhibition, % at 16.5 µM; actives 0.26% (n = 360,000); AID 651572;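 active means inhibition above a per-plate limit, mean inhibition of low control wells plus 3 SD, cut at about 25% in these data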;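 further: 0% = DMSO wells with enzyme and 100% = wells lacking Arfgap1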
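Material: rat Arfgap1 catalytic domain, aa 1-136; also added: human ARF1(Δ1-17)-GTP substrate; compound dosing: one concentration, 16.5 µM, DMSO 1.26%; incubation: GTP hydrolysis reaction 2 h at 25 °C; measured by: Tracer-displacement fluorescence polarization with EDTA stop, 620/688 nm; evaluation: % inhibition from polarization; repeats: one replicate per compound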
ASAP1 GAP inh – inhibitors of human ASAP1 ArfGAP activity. actives 0.19% (n = 360,000). inhibition, % at 16.5 µM. Q9ULH1. ASAP1-stimulated ARF1 GTP hydrolysis, GDP FP detection; in the data active means inhibition above about 25%;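 further: 0% = vehicle with enzyme and substrate and 100% = no enzyme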
Target sequence (Q9ULH1 325-724 limits assumed): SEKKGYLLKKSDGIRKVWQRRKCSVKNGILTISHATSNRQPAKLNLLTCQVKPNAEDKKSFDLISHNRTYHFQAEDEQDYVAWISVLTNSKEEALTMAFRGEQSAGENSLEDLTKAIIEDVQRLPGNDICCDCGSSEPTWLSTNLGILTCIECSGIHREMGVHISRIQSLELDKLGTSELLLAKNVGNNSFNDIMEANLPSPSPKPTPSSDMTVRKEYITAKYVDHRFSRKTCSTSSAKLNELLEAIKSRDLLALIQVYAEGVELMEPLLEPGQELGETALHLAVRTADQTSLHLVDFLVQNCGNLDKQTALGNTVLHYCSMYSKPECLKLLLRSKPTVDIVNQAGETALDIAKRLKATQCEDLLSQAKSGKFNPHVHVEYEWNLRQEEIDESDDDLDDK
PREPL inh – human PREPL enzyme inhibition. Q4J6C6. recombinant PREPL, fluorescence polarization activity-based probe. inhibition, % at 5.96 µM. actives 0.68% (n = 320,000); in the data active means inhibition above about 43%;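 further: 0% = enzyme with DMSO and 100% = wells lacking enzyme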
IDE inh – inhibitors of human insulin-degrading enzyme in cells | AID 434962 | actives 0.41% (n = 320,000) | inhibition, % at 5.59 µM | HEK cells, FAbetaB cleavage, fluorescence polarization | P14735;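 active means percent inhibition above the average of all tested compounds plus 3 SD, set per screening campaign, cut at about 16% in these data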;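 further: IDE supplied by intact live HEK cells; FP after avidin binding of uncleaved biotin substrate so inhibition keeps polarization high; 0% = DMSO wells and 100% = 60 µM reference IDE inhibitor Ii1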
IDE cell activ – boosts human insulin-degrading enzyme activity in HEK cells; P14735; FAbeta-B cleavage, fluorescence polarization; 0% vehicle, 100% cell-free pure enzyme wells; activation, % at 5.96 µM; actives 0.073% (n = 340,000); AID 493087;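 active means activation above the mean of all tested compounds plus 3 SD, set per screening campaign, cut at about 17% in these data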
* hit, by the source's call; x = not tested or not shown; + = active, no number.

SMILES | ARFGAP1 inhibitor | ASAP1 GAP inh | PREPL inh | IDE inh | IDE cell activ
CN(c1ccccc1)S(=O)(=O)c1cccc(NC(=O)COc2cccc([N+](=O)[O-])c2)c1 | -9 | 3 | -17 | 4 | 18*
C#CCOCCOCCOCCNc1nc(N2CCN(C(=O)[C@H]([C@@H](C)CC)n3cc([C@@H](N)CO)nn3)CC2)nc(N2CCN(C(=O)[C@H](Cc3cc4ccccc4[nH]3)n3cc([C@@H](N)Cc4ccc(O)cc4)nn3)CC2)n1 | x | x | 49* | 3 | x
Cc1nc2ccccc2c(C)c1CC(=O)OC(C)C(=O)NC1(C#N)CCCCC1 (configuration not stated) | -8 | 0 | 5 | 2 | -3
O=C1C(SCCO)=C(SCCO)C(=O)c2ccccc21 | -5 | 19 | 30 | 53* | -121
Cc1[nH]c2ccccc2c1/C=N/Nc1nc2ccccc2[nH]1 | 9 | -4 | 53* | 9 | x
CCN(CC)c1ccc(/C=C(\C#N)C(=O)NCc2ccccc2)cc1 | x | x | 5 | 23* | -17
CCOC(=O)C1(CC2CC2)CCN(Cc2cnc(N(C)C)s2)CC1 | 5 | -3 | 1 | 3 | 17*
COc1cccc(CNC(=O)[C@H]2CCCN2C(=O)[C@H]2CCCN2C(=O)c2cccc3ccccc23)c1 | 10 | -1 | x | x | x
Cc1cc(NCCCCCCCNc2cc(C)nc3cc([N+](=O)[O-])ccc23)c2ccc([N+](=O)[O-])cc2n1 | + | 108* | x | x | -8
COC(=O)c1ccccc1NC(=O)c1ccccc1OC | 0 | 1 | -5 | 5 | -6
OC(CN1CCNCC1)Cn1ccc2ccccc21 (configuration not stated) | x | x | 60* | 18* | x
Cc1ccc(-c2nc3ccccc3[nH]2)cc1NC(=O)c1ccc2c(c1)OCO2 | 11 | -7 | 9 | -1 | -2
COc1ccc(/C=C(\C#N)C(=O)NCCc2ccccc2)cc1OCc1ccccc1 | 9 | 8 | -17 | 9 | -1
COc1ccc2c(/C=C/c3cc[n+](C)cc3)c[nH]c2c1 | 7 | 17 | 16 | 14 | -8
O=C(NCCSc1ccc(Br)cc1)c1ccc2nc[nH]c2c1 | 14 | -2 | -9 | 2 | 20*
CN1CCCCC(NC(=O)CCCl)C1=O (configuration not stated) | -6 | 8 | x | x | x
c1ccc(-c2nnc(-c3ccccn3)nc2NC2CCCCC2)cc1 | -11 | -9 | 86* | 3 | 4
Cc1ccccc1CS(=O)(=O)CCC(=O)NCCCN1CCN(c2ccccc2F)CC1 | -5 | 8 | 27 | 0 | -1
CCOC(=O)Oc1ccc2c(=O)c(Oc3cccc(C)c3)coc2c1 | 8 | 2 | 65* | 0 | 1
CCOc1ncccc1C(=O)N1CCN(S(=O)(=O)c2ccc3c(c2)OCCO3)CC1 | 2 | -5 | 2 | -2 | 4
CCN(CC)CCN1CCn2c3c(c4cc(C)ccc42)CCCC31 (configuration not stated) | 2 | -3 | 52* | 9 | -2
COc1ccc(N2CCN(CCCNC(=O)C(=O)c3c(C)n(C)c4ccccc34)CC2)cc1 | -2 | -2 | 21 | 6 | 12
O=C(CN1C(=O)C2CCCCC2C1=O)Nc1cccc([N+](=O)[O-])c1 (configuration not stated) | 4 | 6 | 26 | 6 | 2
O=C(Cc1ccc(NC2=NC3CS(=O)(=O)CC3S2)cc1)N1CCN(c2ccc(F)cc2)CC1 (configuration not stated) | 5 | 1 | 25 | 1 | -9
C=C(C)c1cccc(C(C)(C)NC(=O)N2CCC(C(N)=O)CC2)c1 | -1 | -10 | 0 | 5 | -1
O=C(O)c1ccccc1Nc1ccc([N+](=O)[O-])cc1 | 11 | 2 | -3 | -14 | 28*
CCOc1cc(/C=C2/C(=O)N(c3ccccc3)N=C2C)ccc1OC(=O)c1cccs1 | x | x | 54* | -1 | 7
O=c1c2ccccc2nc(/C=C/c2cccnc2)n1CCc1ccccc1 | 15 | 3 | 18 | 6 | 0

Assay outcomes deposited in PubChem BioAssay by The Scripps Research Institute Molecular Screening Center.
